Columns and labels:
[1] = Inhibition of human KSP
A2780 [2] = experiment: Induction of mitotic arrest in human A2780 cells […] clr:NU/NU-nuBR mouse assessed as minimum plasma concentration required to induce maximum mitotic arrest after 22 hrs; assay type: functional
A2780 [3] = experiment: Induction of mitotic arrest in human A2780 cells expressing MDR1 after 16 hrs; assay type: functional, cell-based; details: A2780, 16 h
[4] = Ratio of IC50 for induction of mitotic arrest in human […] to IC50 for induction of mitotic arrest in […] human KB-V-1 cells; assay type: functional
How it was run: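 Phospho-nucleolin mitotic-arrest assay in parental KB-3-1 and MDR1-overexpressing KB-V-1 cells (>500-fold higher MDR1 mRNA). Cells were treated in triplicate for 16 h across 10 000 to 0.1 nM (11-point, half-log series; 0.1% DMSO final). Total nucleolin was bead-captured from lysates and phospho-nucleolin detected by TG3 antibody plus a ruthenium-labelled secondary. Ratio = IC50 (KB-V-1) / IC50 (KB-3-1).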

[5] = target: Voltage-gated inwardly rectifying potassium channel KCNH2 (Homo sapiens, UniProt Q12809)
Voltage-gated inwardly rectifying potassium channel KCNH2, sequence (Q12809 whole entry): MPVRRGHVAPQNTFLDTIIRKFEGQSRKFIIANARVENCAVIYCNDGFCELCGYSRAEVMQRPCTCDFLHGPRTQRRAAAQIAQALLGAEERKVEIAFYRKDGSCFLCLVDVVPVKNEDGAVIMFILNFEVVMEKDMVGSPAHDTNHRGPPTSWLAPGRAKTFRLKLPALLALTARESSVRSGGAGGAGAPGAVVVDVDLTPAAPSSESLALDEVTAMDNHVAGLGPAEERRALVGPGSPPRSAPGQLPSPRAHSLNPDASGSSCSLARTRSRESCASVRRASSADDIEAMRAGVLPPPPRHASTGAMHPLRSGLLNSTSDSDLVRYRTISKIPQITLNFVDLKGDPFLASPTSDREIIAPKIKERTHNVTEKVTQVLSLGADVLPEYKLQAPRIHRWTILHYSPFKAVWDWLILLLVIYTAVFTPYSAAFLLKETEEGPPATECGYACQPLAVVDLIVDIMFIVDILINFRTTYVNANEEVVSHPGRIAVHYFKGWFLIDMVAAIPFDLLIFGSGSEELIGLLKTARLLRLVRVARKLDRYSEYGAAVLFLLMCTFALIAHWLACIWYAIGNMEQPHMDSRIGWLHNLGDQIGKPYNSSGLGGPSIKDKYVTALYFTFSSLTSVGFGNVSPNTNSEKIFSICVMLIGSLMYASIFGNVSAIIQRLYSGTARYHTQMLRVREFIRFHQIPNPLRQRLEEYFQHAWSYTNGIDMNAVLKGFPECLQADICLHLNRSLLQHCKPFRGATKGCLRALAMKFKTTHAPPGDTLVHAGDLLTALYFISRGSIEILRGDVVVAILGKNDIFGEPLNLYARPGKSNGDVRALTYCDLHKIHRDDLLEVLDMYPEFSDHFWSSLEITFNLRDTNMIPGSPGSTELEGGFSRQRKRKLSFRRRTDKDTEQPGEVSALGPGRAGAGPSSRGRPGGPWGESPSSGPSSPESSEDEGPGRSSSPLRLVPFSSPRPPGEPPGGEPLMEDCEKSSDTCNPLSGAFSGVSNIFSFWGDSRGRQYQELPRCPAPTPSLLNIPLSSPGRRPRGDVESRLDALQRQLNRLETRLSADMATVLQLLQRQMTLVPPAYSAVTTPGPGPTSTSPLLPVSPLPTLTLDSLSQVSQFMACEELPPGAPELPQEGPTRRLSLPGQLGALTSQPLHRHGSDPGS

[6] = Dissociation constant, pKa by Sirius GLpKa titrator; assay type: physicochemical
How it was run: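 Potentiometric pKa measured on a Sirius GLpKa titrator; mean of n = 3 determinations unless marked as a single determination.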

Rattus norvegicus [7] = experiment: AUC in rat at 12 mg/kg, iv; assay type: ADME, organism-based, Plasma; parameters: dose 12 mg/kg, route intravenous; details: in vivo
Rattus norvegicus [8] = experiment: AUC in rat at 4 mg/kg, iv; assay type: ADME, organism-based, Plasma; parameters: dose 4 mg/kg, route intravenous; details: in vivo
Rattus norvegicus [9] = experiment: AUC in rat at 1 mg/kg, iv; assay type: ADME, organism-based, Plasma; parameters: dose 1 mg/kg, route intravenous; details: in vivo
[10] = Inhibition of human KSP in presence of 30% mouse serum
How it was run: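 KSP ATPase assay as the primary one (0.25 nM KSP motor domain, microtubules, 1 mM ATP, pH 6.8, 3 h at RT, quinaldine red phosphate read-out), run with 30% mouse serum dialysed against reaction buffer (12-14 kDa cutoff). Mean of at least 3 experiments unless noted.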

| IC50 [1] | EC90 (A2780 [2]) | EC50 (A2780 [3]) | pKa [6] | Compound | further results |
| --- | --- | --- | --- | --- | --- |
| 4 nM | 400 nM | – | – | CN1CCC(N(C)C(=O)N2CC(c3cc(F)ccc3F)=C[C@H]2c2ccccc2)CC1 | – |
| 0.5 nM | – | > 10000 nM | – | CC(=O)O[C@H]1C(=O)[C@@]2(C)[C@H]([C@H](OC(=O)c3ccccc3)[C@]3(O)C[C@H](OC(=O)[C@H](O)[C@@H](NC(=O)c4ccccc4)c4ccccc4)C(C)=C1C3(C)C)[C@]1(OC(C)=O)CO[C@@H]1C[C@@H]2O [PACLITAXEL] | – |
| 13.3 nM | – | 13.8 nM | – | CN1CC[C@@H](N(C)C(=O)N2CC(c3cc(F)ccc3F)=C[C@@]2(CO)c2ccccc2)[C@@H](F)C1 | Ratio [4]: 4.8 |
| 34.1 nM | – | – | 4.9 | CN(C(=O)N1CC(c2cc(F)ccc2F)=C[C@@]1(CO)c1ccccc1)C1CCN(CC(F)F)CC1 | – |
| 7.4 nM | – | – | 9.8 | CN(C(=O)N1CC(c2cc(F)ccc2F)=C[C@@]1(CO)c1ccccc1)C1CCNCC1 | – |
| 6.2 nM | 125 nM | 5.6 nM | 8.8 | CN1CCC(N(C)C(=O)N2CC(c3cc(F)ccc3F)=C[C@@]2(CO)c2ccccc2)CC1 | IC50 [10]: 29.1 nM |
| 5.1 nM | – | – | 9.1 | CN(C(=O)N1CC(c2cc(F)ccc2F)=C[C@@]1(CO)c1ccccc1)C1CCN(CC2CC2)CC1 | – |

Second part, the compound before the results:

| Compound | IC50 [1] | EC90 (A2780 [2]) | EC50 (A2780 [3]) | pKa [6] | further results |
| --- | --- | --- | --- | --- | --- |
| CN1CC[C@H](N(C)C(=O)N2CC(c3cc(F)ccc3F)=C[C@@]2(CO)c2ccccc2)[C@@H](F)C1 | 11.5 nM | – | 16.5 nM | 6.6 | IC50 [5]: 36900 nM; Ratio [4]: 2.4 |
| CN(C(=O)N1CC(c2cc(F)ccc2F)=C[C@@]1(CO)c1ccccc1)C1CCN(CCF)CC1 | 5 nM | 100 nM | 4.8 nM | 7.6 | AUC (Rattus norvegicus [7]): 9.5 µM·h; AUC (Rattus norvegicus [8]): 2.5 µM·h; AUC (Rattus norvegicus [9]): 0.5 µM·h; IC50 [10]: 38.8 nM |
| CN(C(=O)N1CC(c2cc(F)ccc2F)=C[C@@]1(CO)c1ccccc1)C1CCN(C2CC2)CC1 | 5.9 nM | – | – | 7.5 | – |
| CN(C)C(=O)N1CC(c2cc(F)ccc2F)=C[C@@]1(CO)c1ccccc1 | 78 nM | – | – | – | – |
| CN1CC[C@@H](N(C)C(=O)N2CC(c3cc(F)ccc3F)=C[C@@]2(CO)c2ccccc2)[C@H](F)C1 | 11.9 nM | – | 37.6 nM | – | Ratio [4]: 2.9 |
| CN(C)C(=O)N1CC(c2cc(F)ccc2F)=C[C@@]1(CC[C@@H](N)C(F)F)c1ccccc1 | 5 nM | 1425 nM | 22.5 nM | – | IC50 [5]: 15900 nM; IC50 [10]: 84.2 nM |
